Measurements from ChEMBL document CHEMBL4627348, “Synthesis of (1,3,4-thiadiazol-2-yl)-acrylamide derivatives as potential antitumor agents against acute leukemia cells” (Bioorg Med Chem Lett, 2020).
Activity calls are given as the source filed them. The rule behind the calls is not given here.

Experiments:
HL-60 [1] = assay: Antiproliferative activity against human HL60 cells assessed as growth inhibition at 20 uM after 48 hrs by CCK-8 assay relative to control; assay type: functional; conditions: for inhibition of growth at 20 µM: HL-60, 48 h, read-out: GI
Method in brief: (§1)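 Single-dose screen at 20 μM in RS4;11 (human ALL), HL-60 (human promyelocytic leukemia) and HEK293T (normal-cell model). Cells exposed 48 h, viability read by CCK-8, growth inhibition ratio expressed relative to control.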

RS4-11 [2] = assay: Antiproliferative activity against human RS4:11 cells assessed as growth inhibition at 20 uM after 48 hrs by CCK-8 assay relative to control; assay type: functional; conditions: for inhibition of growth at 20 µM: RS4-11, 48 h, read-out: GI; method in brief: as §1
[3] = Cytotoxicity against HEK293T cells assessed as growth inhibition at 20 uM after 48 hrs by CCK8 assay relative to control; assay type: cell-based, HEK-293T; conditions: human, HEK293T cells; read-out: GI; method in brief: as §1
HL-60 [4] = assay: Antiproliferative activity against human HL60 cells assessed as growth inhibition after 48 hrs by CCK-8 assay; assay type: functional, cell-based; conditions: HL-60, 48 h
RS4-11 [5] = assay: Antiproliferative activity against human RS4:11 cells assessed as growth inhibition after 48 hrs by CCK-8 assay; assay type: functional, cell-based; conditions: RS4-11, 48 h
HEK-293T = assay: Cytotoxicity against human HEK293T cells assessed as growth inhibition after 48 hrs by CCK8 assay; assay type: cell-based

| Compound | inhibition of growth at 20 µM (HL-60 [1]) [%] | inhibition of growth at 20 µM (RS4-11 [2]) [%] | inhibition at 48 h, 20 µM [3] [%] | IC50 (HL-60 [4]) [µM] | IC50 (RS4-11 [5]) [µM] | IC50 (HEK-293T) [µM] | growth inhibition (GI) (RS4-11 [2]) | growth inhibition (GI) (HL-60 [1]) |
| --- | --- | --- | --- | --- | --- | --- | --- | --- |
| Cc1ccc(S(=O)(=O)Oc2ccccc2/C=C(\C#N)C(=O)Nc2nnc(Cc3cccc4ccccc34)s2)cc1 | 19 | 73 | 23 | – | – | – | – | – |
| N#C/C(=C\c1ccccc1OS(=O)(=O)c1ccccc1[N+](=O)[O-])C(=O)Nc1nnc(Cc2ccc(F)cc2)s1 | 35 | 61 | 6 | – | – | – | – | – |
| N#C/C(=C\c1ccccc1OS(=O)(=O)c1ccc([N+](=O)[O-])cc1)C(=O)Nc1nnc(-c2cccs2)s1 | 23 | 40 | 33 | – | – | – | – | – |
| COc1ccc(Cc2nnc(NC(=O)/C(C#N)=C/c3ccccc3OS(=O)(=O)c3ccc(F)cc3)s2)cc1 | 25 | 80 | 6 | – | – | – | – | – |
| COc1ccc(S(=O)(=O)Oc2ccccc2/C=C(\C#N)C(=O)Nc2nnc(-c3cccs3)s2)cc1 | 67 | 76 | 40 | 5.23 | 4.75 | > 20 | – | – |
| N#C/C(=C\c1ccccc1OS(=O)(=O)c1ccc(Cl)cc1)C(=O)Nc1nnc(Cc2ccccc2)s1 | 26 | 73 | 25 | – | – | – | – | – |
| N#C/C(=C\c1ccccc1OS(=O)(=O)c1ccc(OC(F)(F)F)cc1)C(=O)Nc1nnc(-c2cc3ccccc3[nH]2)s1 | 59 | 26 | 53 | 11.1 | > 20 | 14.4 | – | – |
| Cc1ccc(S(=O)(=O)Oc2cccc(/C=C(\C#N)C(=O)Nc3nnc(-c4ccccc4)s3)c2)cc1 | 63 | 35 | 52 | – | – | – | – | – |
| Cc1ccc(S(=O)(=O)Oc2ccccc2/C=C(\C#N)C(=O)Nc2nnc(Cc3ccc(Cl)cc3)s2)cc1 | 15 | 69 | 20 | – | – | – | – | – |
| N#C/C(=C\c1ccccc1OS(=O)(=O)c1ccccc1[N+](=O)[O-])C(=O)Nc1nnc(Cc2ccc(Cl)cc2)s1 | 19 | 65 | 20 | – | – | – | – | – |
| Cc1ccc(Cc2nnc(NC(=O)/C(C#N)=C/c3ccccc3OS(=O)(=O)c3ccc(C)cc3)s2)cc1 | 17 | 66 | 22 | – | – | – | – | – |
| Cc1ccc(Cc2nnc(NC(=O)/C(C#N)=C/c3ccccc3OS(=O)(=O)c3ccc(Cl)cc3)s2)cc1 | 38 | 72 | 8 | – | – | – | – | – |
| COc1ccc(Cc2nnc(NC(=O)/C(C#N)=C/c3ccccc3OS(=O)(=O)c3ccc(Cl)cc3)s2)cc1 | – | 79 | 34 | – | 4.02 | > 50 | – | – |
| N#C/C(=C\c1ccccc1OS(=O)(=O)c1ccc(Cl)cc1)C(=O)Nc1nnc(Cc2ccc(Cl)cc2)s1 | 15 | 64 | 14 | – | – | – | – | – |
| N#C/C(=C\c1cccc(OS(=O)(=O)c2cccs2)c1)C(=O)Nc1nnc(-c2cccs2)s1 | 30 | – | 50 | – | – | – | inactive | – |
| CC(=O)Nc1ccc(S(=O)(=O)Oc2cccc(/C=C(\C#N)C(=O)Nc3nnc(-c4cccs4)s3)c2)cc1 | 71 | 33 | 20 | 7.94 | > 20 | > 20 | – | – |
| COc1ccc(S(=O)(=O)Oc2ccccc2/C=C(\C#N)C(=O)Nc2nnc(Cc3ccccc3)s2)cc1 | 100 | 78 | 23 | 3.17 | 1.06 | > 50 | – | – |
| Cc1ccc(Cc2nnc(NC(=O)/C(C#N)=C/c3ccccc3OS(=O)(=O)c3ccccc3[N+](=O)[O-])s2)cc1 | 33 | – | 6 | – | – | – | inactive | – |
| N#C/C(=C\c1ccccc1OS(=O)(=O)c1ccc(F)cc1)C(=O)Nc1nnc(Cc2cccc3ccccc23)s1 | 12 | 68 | 15 | – | – | – | – | – |
| Cc1ccc(S(=O)(=O)Oc2ccccc2/C=C(\C#N)C(=O)Nc2nnc(Cc3ccc(F)cc3)s2)cc1 | – | 72 | 16 | – | – | – | – | inactive |
| N#C/C(=C\c1ccccc1OS(=O)(=O)c1ccc(F)cc1)C(=O)Nc1nnc(Cc2ccccc2)s1 | 22 | 69 | 6 | – | – | – | – | – |
| Cc1ccc(Cc2nnc(NC(=O)/C(C#N)=C/c3ccccc3OS(=O)(=O)c3ccc([N+](=O)[O-])cc3)s2)cc1 | 17 | 64 | 9 | – | – | – | – | – |

| Compound | inhibition of growth at 20 µM (HL-60 [1]) [%] | inhibition of growth at 20 µM (RS4-11 [2]) [%] | inhibition at 48 h, 20 µM [3] [%] | IC50 (HL-60 [4]) [µM] | IC50 (RS4-11 [5]) [µM] | IC50 (HEK-293T) [µM] | growth inhibition (GI) (RS4-11 [2]) | growth inhibition (GI) (HL-60 [1]) |
| --- | --- | --- | --- | --- | --- | --- | --- | --- |
| N#C/C(=C\c1ccccc1OS(=O)(=O)c1ccc([N+](=O)[O-])cc1)C(=O)Nc1nnc(Cc2ccc(Cl)cc2)s1 | 34 | 66 | 19 | – | – | – | – | – |
| COc1ccc(Cc2nnc(NC(=O)/C(C#N)=C/c3ccccc3OS(=O)(=O)c3ccc(C)cc3)s2)cc1 | 25 | 70 | 21 | – | – | – | – | – |
| N#C/C(=C\c1ccccc1OS(=O)(=O)c1ccc([N+](=O)[O-])cc1)C(=O)Nc1nnc(Cc2cccc3ccccc23)s1 | 18 | 58 | 25 | – | – | – | – | – |
| N#C/C(=C\c1ccccc1OS(=O)(=O)c1ccccc1[N+](=O)[O-])C(=O)Nc1nnc(Cc2ccccc2)s1 | 12 | 71 | 10 | – | – | – | – | – |
| COc1ccc(Cc2nnc(NC(=O)/C(C#N)=C/c3ccccc3OS(=O)(=O)c3ccccc3[N+](=O)[O-])s2)cc1 | 25 | 68 | 18 | – | – | – | – | – |
| Cc1ccc(S(=O)(=O)Oc2ccccc2/C=C(\C#N)C(=O)Nc2nnc(Cc3ccccc3)s2)cc1 | 16 | 69 | 15 | – | – | – | – | – |
| N#C/C(=C\c1ccccc1OS(=O)(=O)c1ccc(Cl)cc1)C(=O)Nc1nnc(-c2cccs2)s1 | 17 | 22 | 46 | – | – | – | – | – |
| Cc1ccc(S(=O)(=O)Oc2cccc(/C=C(\C#N)C(=O)Nc3nnc(-c4ccccc4Cl)s3)c2)cc1 | 67 | 44 | 55 | – | – | – | – | – |
| COc1ccc(S(=O)(=O)Oc2ccccc2/C=C(\C#N)C(=O)Nc2nnc(Cc3ccc(C)cc3)s2)cc1 | 100 | 79 | 28 | 4.08 | 1.01 | > 50 | – | – |
| COc1ccc(S(=O)(=O)Nc2cccc(/C=C(\C#N)C(=O)Nc3nnc(-c4cccs4)s3)c2)cc1 | 77 | 40 | 21 | 8.37 | > 20 | > 20 | – | – |
| Cc1nnc(NC(=O)/C(C#N)=C/c2cccc(OS(C)(=O)=O)c2)s1 | 20 | 33 | 20 | – | – | – | – | – |
| N#C/C(=C\c1ccccc1OS(=O)(=O)c1ccc(OC(F)(F)F)cc1)C(=O)Nc1nnc(-c2cccs2)s1 | 48 | 39 | 42 | – | – | – | – | – |
| N#C/C(=C\c1ccccc1OS(=O)(=O)c1ccc(Cl)cc1)C(=O)Nc1nnc(Cc2ccc(F)cc2)s1 | 20 | 68 | 6 | – | – | – | – | – |
| N#C/C(=C\c1ccccc1OS(=O)(=O)c1ccc(Cl)cc1)C(=O)Nc1nnc(Cc2cccc3ccccc23)s1 | 15 | 68 | 16 | – | – | – | – | – |
| N#C/C(=C\c1ccccc1OS(=O)(=O)c1ccc(F)cc1)C(=O)Nc1nnc(Cc2ccc(Cl)cc2)s1 | 20 | 64 | 14 | – | – | – | – | – |
| CS(=O)(=O)Oc1ccc(/C=C(\C#N)C(=O)Nc2nnc(-c3cccs3)s2)cc1 | – | 13 | 19 | – | – | – | – | inactive |
| N#C/C(=C\c1ccccc1OS(=O)(=O)c1ccc(Cl)cc1)C(=O)Nc1nnc(Cc2cccc(F)c2)s1 | 42 | 71 | 29 | – | – | – | – | – |
| N#C/C(=C\c1ccccc1OS(=O)(=O)c1ccc([N+](=O)[O-])cc1)C(=O)Nc1nnc(Cc2ccc(F)cc2)s1 | 18 | 55 | 8 | – | – | – | – | – |
| N#C/C(=C\c1cccc(NS(=O)(=O)c2ccc(F)cc2)c1)C(=O)Nc1nnc(-c2cccs2)s1 | – | 22 | 29 | – | – | – | – | inactive |
| Cc1ccc(S(=O)(=O)Oc2ccccc2/C=C(\C#N)C(=O)Nc2nnc(Cc3cccc(F)c3)s2)cc1 | 11 | 56 | 9 | – | – | – | – | – |
| Cc1ccc(Cc2nnc(NC(=O)/C(C#N)=C/c3ccccc3OS(=O)(=O)c3ccc(F)cc3)s2)cc1 | 11 | 73 | 11 | – | – | – | – | – |
| N#C/C(=C\c1ccccc1OS(=O)(=O)c1ccc(F)cc1)C(=O)Nc1nnc(Cc2cccc(F)c2)s1 | 22 | 72 | 17 | – | – | – | – | – |
